Calls of active or inactive are those of the source. The calls are words filed in the database; no cut-off is given here.
Key:
[1] = Half life in mouse liver microsomes in presence of NADPH regeneration system
[2] = Intrinsic clearance in human liver microsomes in presence of NADPH regeneration system
M14 = experiment: Cytotoxicity in human M14 cells assessed as reduction in cell viability incubated for 72 hrs by MTS assay; assay type: functional, cell-based; conditions: M14, 72 h
A-375 [3] = experiment: Cytotoxicity in human A375 cells assessed as reduction in cell viability incubated for 72 hrs by MTS assay; assay type: functional, cell-based; conditions: A-375, 72 h
[4] = Half life in rat liver microsomes in presence of NADPH regeneration system
[5] = Half life in human liver microsomes in presence of NADPH regeneration system
[6] = Intrinsic clearance in rat liver microsomes in presence of NADPH regeneration system
RPMI-7951 = experiment: Cytotoxicity in human RPMI7951 cells assessed as reduction in cell viability incubated for 72 hrs by MTS assay; assay type: functional, cell-based; conditions: RPMI-7951, 72 h
[7] = Intrinsic clearance in mouse liver microsomes in presence of NADPH regeneration system
A-375 [8] = experiment: Antitumor activity against human A375 cells xenografted in mouse assessed as reduction in tumor weight at 30 mg/kg, ip dosed every other day for 2 weeks; assay type: functional, organism-based
Outline: (§1)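 Nude mice (6–8 weeks) implanted s.c. in dorsal flank with 2.5×10^6 log-phase A375 cells in serum-free, phenol red-free medium mixed with Matrigel. At ~100 mm³ tumours, randomized (n = 8); i.p. 100 μL every other day for 2 weeks in PEG300:PBS 1:1, vehicle control.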

DU-145 = experiment: Cytotoxicity in human DU145 cells assessed as reduction in cell viability incubated for 72 hrs by MTS assay; assay type: functional, cell-based; conditions: DU-145, 72 h
Outline: (§2)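 Prostate lines (parental PC-3 and DU-145, with paclitaxel- or docetaxel-resistant TxR sublines) grown in RPMI 1640 with 10% FBS and antibiotic/antimycotic at 37 °C, 5% CO2. Seeded at 1,800–3,500 cells/well overnight, then dosed at 10 concentrations, 0.03 nM–1 μM, plus DMSO vehicle, for 72 h, quadruplicate. MTS read at 490 nm; IC50 by nonlinear regression.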

Mus musculus [9] = experiment: Toxicity in human A375 cells xenografted mouse assessed as effect on body weight at 30 mg/kg, ip dosed every other day for 2 weeks relative to untreated control; assay type: organism-based; conditions: in vivo, 336 h
A-375 [10] = experiment: Antitumor activity against human A375 cells xenografted in mouse assessed as inhibition of tumor growth at 30 mg/kg, ip dosed every other day for 2 weeks relative to untreated control; assay type: functional; conditions: A-375, ip, 336 h, read-out: TGI; outline: as §1
A-375 [11] = experiment: Antitumor activity against human A375 cells xenografted in mouse assessed as reduction in tumor volume at 15 mg/kg, ip dosed every other day for 2 weeks; assay type: functional, organism-based; outline: as §1
[12] = Resistance index, ratio of IC50 for cytotoxicity in human DU145-TxR cells to IC50 for cytotoxicity in human DU145 cells; assay type: functional
Outline: (§3)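 Prostate lines cultured in RPMI 1640 with 10% FBS at 37 °C and 5% CO2: parental PC-3 with paclitaxel-resistant PC-3/TxR, and parental DU-145 with docetaxel-resistant DU-145/TxR. Cells seeded at 1,800–3,500/well and left overnight, then exposed 72 h to 10 concentrations (0.03 nM–1 μM) or DMSO vehicle, in quadruplicate. MTS read at 490 nm; IC50s by nonlinear regression; index = resistant IC50/parental IC50.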

A-375 [13] = experiment: Antitumor activity against human A375 cells xenografted in mouse assessed as reduction in tumor volume at 30 mg/kg, ip dosed every other day for 2 weeks; assay type: functional, organism-based; outline: as §1
Bos taurus = species on record: Bos taurus; experiment: Inhibition of bovine brain tubulin polymerization at 10 uM measured every 1 min for 20 mins by spectrophotometry
[14] = Cytotoxicity in human DU145-TxR cells assessed as reduction in cell viability incubated for 72 hrs by MTS assay; assay type: functional, cell-based; outline: as §2
A-375 [15] = experiment: Antitumor activity against human A375 cells xenografted in mouse assessed as inhibition of tumor growth at 15 mg/kg, ip dosed every other day for 2 weeks relative to untreated control; assay type: functional; conditions: A-375, ip, 336 h, read-out: TGI; outline: as §1
Mus musculus [16] = experiment: Toxicity in human A375 cells xenografted mouse assessed as effect on body weight at 15 mg/kg, ip dosed every other day for 2 weeks relative to untreated control; assay type: organism-based; conditions: in vivo, 336 h
[17] = Resistance index, ratio of IC50 for cytotoxicity in human PC3-TxR cells to IC50 for cytotoxicity in human PC3 cells; assay type: functional; outline: as §3
[18] = Cytotoxicity in human PC3-TxR cells assessed as reduction in cell viability incubated for 72 hrs by MTS assay; assay type: functional, cell-based
PC-3 = experiment: Cytotoxicity in human PC3 cells assessed as reduction in cell viability incubated for 72 hrs by MTS assay; assay type: functional, cell-based; conditions: PC-3, 72 h
A-375 [19] = experiment: Antitumor activity against human A375 cells xenografted in mouse assessed as reduction in tumor weight at 15 mg/kg, ip dosed every other day for 2 weeks; assay type: functional; set-up: scale not given: the % may be the effect or the level left; outline: as §1
Homo sapiens = species on record: Homo sapiens; experiment: Cytotoxicity in human DU145-TxR cells assessed as reduction in cell viability up to 1 uM incubated for 72 hrs by MTS assay; assay type: functional, cell-based; outline: as §2

SMILES	t1/2 [1]	CLint scaled ([2]; liver microsomes)	IC50 (M14)	IC50 (A-375 [3])	t1/2 [4]	t1/2 [5]	CLint scaled ([6]; liver microsomes)	IC50 (RPMI-7951)	CLint scaled ([7]; liver microsomes)	also measured
O=C(c1ccc2c(c1)OCO2)c1c[nH]c(-c2c[nH]c3ccccc23)n1	2.28 h	5.5 mL/min/kg	0.155 µM	0.191 µM	2.55 h	3.77 h	18.3 mL/min/kg	0.236 µM	25.1 mL/min/kg	
COc1cc(C(=O)c2c[nH]c(-c3c[nH]c4cccc(C)c34)n2)cc2c1OC=CO2			0.0061 µM					0.0088 µM		
COc1cc(C(=O)c2c[nH]c(-c3c[nH]c4ccccc34)n2)cc2c1OC=CO2	1.42 h	7.7 mL/min/kg	0.0012 µM	0.0011 µM	3.57 h	2.69 h	13.1 mL/min/kg	0.0033 µM	40.3 mL/min/kg	Activity (A-375 [8]): Active; IC50 (DU-145): 0.0422 µM; Activity (Mus musculus [9]): Non-Toxic; inhibition in vivo at 30 mg/kg (A-375 [10]): 73.9%; Activity (A-375 [11]): Active; Ratio IC50 [12]: 1.9; Activity (A-375 [13]): Active; inhibition (Bos taurus): Active; IC50 [14]: 0.0815 µM; inhibition in vivo at 15 mg/kg (A-375 [15]): 54.8%; Activity (Mus musculus [16]): Non-Toxic; Ratio IC50 [17]: 0.5; IC50 [18]: 0.0076 µM; IC50 (PC-3): 0.0152 µM
COc1cc(C(=O)c2c[nH]c(-c3c[nH]c4ccccc34)n2)cc2c1OCCCO2			0.0382 µM	0.0322 µM				0.0477 µM		
COc1cc(C(=O)c2c[nH]c(-c3cccc4[nH]ccc34)n2)cc2c1OC=CO2			0.0138 µM	0.0171 µM				0.0348 µM		
COc1cc(C(=O)c2c[nH]c(-c3c[nH]c4ccccc34)n2)cc2c1OCCO2	2.03 h	9.76 mL/min/kg	0.0113 µM	0.021 µM	0.9 h	2.13 h	51.9 mL/min/kg	0.0292 µM	28.2 mL/min/kg	
CC(=O)O[C@H]1C(=O)[C@@]2(C)[C@H]([C@H](OC(=O)c3ccccc3)[C@]3(O)C[C@H](OC(=O)[C@H](O)[C@@H](NC(=O)c4ccccc4)c4ccccc4)C(C)=C1C3(C)C)[C@]1(OC(C)=O)CO[C@@H]1C[C@@H]2O [PACLITAXEL]										IC50 (DU-145): 0.0015 µM; Activity (A-375 [11]): Active; Activity (A-375 [19]): 62.3%; inhibition in vivo at 15 mg/kg (A-375 [15]): 70.7%; Activity (Homo sapiens): inactive
COc1cc(C(=O)c2c[nH]c(-c3c[nH]c4ccccc34)n2)cc2c1OCO2	0.82 h		0.0056 µM	0.0035 µM	0.18 h	1.28 h				CLint scaled ([2]; microsomes): 16.3 mL/min/kg; CLint scaled ([6]; microsomes): 253 mL/min/kg; CLint scaled ([7]; microsomes): 69.6 mL/min/kg
O=C(c1ccc2c(c1)OCCO2)c1c[nH]c(-c2c[nH]c3ccccc23)n1	0.37 h	5.95 mL/min/kg	0.119 µM	0.159 µM	0.85 h	3.5 h	54.9 mL/min/kg	0.214 µM	154 mL/min/kg	
